Source: PubChem BioAssay
m5-HT2A agonist: activates the mouse 5-HT2A serotonin receptor | P35363 | AID 624169 | 360,000 tested, 0.66% active | CHO-K1 mHTR2A beta-arrestin complementation, luminescence; percent of 30 µM serotonin response | activation, % at 7.6 µM;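 active means activation above a run cutoff, the mean activation of all tested compounds plus 3 SD, cut at about 14% in these data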;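 further: 0% = plate median of compound wells and 100% = 30 µM serotonin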
EBI2 block: antagonists of human EBI2 receptor; EBI2 beta-arrestin recruitment, luminescence, 7a,25-OHC stimulated; 360,000 tested, 0.81% active; P32249; inhibition, % at 5 µM; in the data active means inhibition above about 38%;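 further: enzyme fragment complementation signal reports receptor beta-arrestin coupling in cells; 0% = agonist plus DMSO wells and 100% = wells without agonist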
Target sequence (P32249 whole entry, looked up, the tested form may be a part): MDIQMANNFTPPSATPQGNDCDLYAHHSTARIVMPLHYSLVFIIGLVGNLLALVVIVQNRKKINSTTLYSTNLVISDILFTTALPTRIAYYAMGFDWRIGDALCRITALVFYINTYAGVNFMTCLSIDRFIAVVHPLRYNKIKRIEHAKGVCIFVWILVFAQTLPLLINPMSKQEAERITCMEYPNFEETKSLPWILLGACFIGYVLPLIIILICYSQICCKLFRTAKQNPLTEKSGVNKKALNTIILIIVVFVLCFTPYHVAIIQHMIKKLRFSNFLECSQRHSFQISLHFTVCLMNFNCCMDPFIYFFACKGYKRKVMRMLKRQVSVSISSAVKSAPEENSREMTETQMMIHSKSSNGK
MC4R antag cAMP: human MC4R antagonism in cAMP assay. MC4R-expressing cells, MTII-stimulated cAMP, LANCE TR-FRET. AID 540295. P32245. 360,000 tested, 0.48% active. inhibition, % at 6.5 µM;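 active means inhibition above its plate's cutoff, the mean of tested wells on that plate plus 3 SD, cut at about 29% in these data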;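 further: 0% = Melanotan II alone and 100% = Melanotan II plus saturating MCL0020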
Target sequence (P32245 whole entry, looked up): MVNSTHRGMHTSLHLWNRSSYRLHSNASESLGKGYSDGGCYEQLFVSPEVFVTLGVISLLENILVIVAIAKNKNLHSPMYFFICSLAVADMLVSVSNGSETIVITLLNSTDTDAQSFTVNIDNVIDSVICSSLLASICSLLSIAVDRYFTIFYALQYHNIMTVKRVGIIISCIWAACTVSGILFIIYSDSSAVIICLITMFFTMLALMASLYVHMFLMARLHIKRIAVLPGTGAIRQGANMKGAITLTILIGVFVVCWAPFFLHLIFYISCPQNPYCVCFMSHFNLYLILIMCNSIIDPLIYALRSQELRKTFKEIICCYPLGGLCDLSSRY
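System – human MC4R-expressing U2OS cells · Also added – Melanotan II · Dosing – one concentration, 6.5 µM nominal · Timing – 30-min compound, 1-h challenge, 1-h detection, room temperature · Measured by – Eu-cAMP/anti-cAMP TR-FRET, emission 671 nm · Replicates – singlicate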
MC4R ag barr: agonists of human melanocortin 4 receptor (MC4R) beta-arrestin. activation, % at 8.9 µM. 360,000 tested, 0.98% active. U2OS MC4R beta-arrestin complementation, luminescence; percent of melanotan II response, DMSO zero. AID 540308;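 active means activation above a per-plate cutoff, the mean activation of sample wells on that plate plus 3 SD, cut at about 8% in these data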
EBI2 antag conf: confirmation of human EBI2 receptor antagonists | shares compounds with EBI2 block | AID 651997 | EBI2 beta-arrestin luminescence, 7a,25-OHC antagonism | inhibition, % at 5 µM | 2,400 tested, 29% active;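 active means inhibition of at least 50%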
EBI2 ag: EBI2 agonism counter-screen; shares compounds with EBI2 block; EBI2-expressing cells, agonist mode, luminescence, 60 min; 0% vehicle, 100% 7α,25-dihydroxycholesterol control; activation, % at 5 µM; 2,400 tested, under 10 active;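 active means activation of at least 50%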
bGal counter: counter-screen for EBI2 antagonists: E. coli beta-galactosidase inhibition; shares compounds with EBI2 block; purified beta-galactosidase, luminescent Galacton Star, 15 min; inhibition, % at 5 µM; 2,400 tested, 1% active;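 active means replicate-average signal at least 3 plate SD below neutral wells, shown as high inhibition, flagging enzyme-inhibiting false positives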;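 further: 0% = DMSO wells with enzyme and 100% = wells lacking enzyme; higher means stronger loss of beta-gal luminescence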
* marks the source's active call; other numbers are inactive results; nt = not tested or not shown. In the library only some 2.8% were active in any assay of this set; here they are far more common.

SMILES | m5-HT2A agonist | EBI2 block | MC4R antag cAMP | MC4R ag barr | EBI2 antag conf | EBI2 ag | bGal counter
CCOC(=O)NC(=O)/C(C#N)=N/Nc1ccc(F)cc1 | 0 | 78* | -4 | -1 | 11 | 1 | -14
COc1ccc(CN(C)C[C@H]2OCCCC[C@@H](C)Oc3ccc(NC(=O)c4ccccc4)cc3C(=O)N([C@H](C)CO)C[C@@H]2C)cc1 | -3 | -6 | -5 | 0 | nt | nt | nt
CN(CC(=O)Nc1ccc(Cl)c(C(F)(F)F)c1)C(=O)C1CCN(C(=O)c2ccc(Cl)cc2)CC1 | -8 | 56* | 22 | 3 | 39 | -1 | -20
O=C(CNS(=O)(=O)c1ccc2ccccc2c1)OCc1csc(-c2ccccc2)n1 | -4 | 0 | 10 | 1 | nt | nt | nt
CCc1nc2c(OCc3c(C)noc3C)cccn2c1N(C=O)Cc1ccc(OC)cc1 | 7 | -25 | 13 | 0 | nt | nt | nt
Cc1ccc(CCNC(=O)CCSCc2ccc(Cl)cc2)cc1 | -2 | -4 | 8 | 6 | nt | nt | nt
CCOc1cc(CNc2ccc(Br)cc2)cc(Br)c1OCC(=O)NC(C)(C)C | 0 | 66* | -18 | 3 | 7 | 1 | 2
CCC(=O)Nc1cc(-c2cc3ccccc3oc2=O)ccc1OC | -1 | -1 | 8 | -1 | nt | nt | nt
Cc1ccc(CNC(=O)C2CCC(CNS(=O)(=O)c3cccc4cccnc34)CC2)cc1 (configuration not stated) | -14 | 50* | 24 | -1 | 39 | -1 | -10
Cc1ccc(Cl)cc1N1CCN(C(=O)COc2ccc3c(c2)CCC3)CC1 | -5 | 78* | 1 | -2 | 42 | -1 | -13
CCc1ccc(NC(=O)C2CCCN(S(=O)(=O)c3cnc[nH]3)C2)cc1 (configuration not stated) | 3 | -3 | 6 | 2 | nt | nt | nt
Cc1cccc(C)c1NC(=O)C1c2ccccc2OCC(=O)N1C1CC1 (configuration not stated) | 0 | 3 | nt | nt | nt | nt | nt
CCOc1ccc(NC(=O)N2CCC(c3ccc(C)cc3)C2)cc1 (configuration not stated) | 0 | 81* | 11 | 1 | 55* | 0 | 3
O=C(Nc1ccc(F)c(Cl)c1)c1cc(C2CCCCN2C(=O)CCc2ccccc2)on1 (configuration not stated) | -5 | 16 | 2 | -1 | nt | nt | nt
CSc1ccc(/C=N/NC(=O)CN2CCN(Cc3ccc(C)cc3)CC2)cc1 | -7 | 45* | 5 | -3 | 36 | 1 | 6
Cc1ccc(NC(=O)CN2CCN(C(=O)c3ccco3)CC2)cc1 | -1 | 3 | 12 | 1 | nt | nt | nt
Cc1ccc(C(C)C)c(OCC(=O)N2CCOCC2)c1 | -1 | -3 | 3 | 1 | nt | nt | nt
O=C(c1cc(-c2ccc(Br)cc2)n[nH]1)N1CCN(C(=O)c2ccccc2Br)CC1 | 2 | 84* | 4 | 0 | 52* | 1 | -15
O=C(/C=C/c1ccc(OCc2ccccc2)c(OCc2ccccc2)c1)c1cccnc1 | -5 | 46* | 14 | -2 | 31 | 0 | 6
CCOC(=O)C1CCCN(C2=NC(=O)/C(=C/c3ccc(OC)cc3)S2)C1 (configuration not stated) | 3 | 61* | -4 | 1 | 38 | 1 | -2
COc1ccc(-n2cc(-c3ccc(Cl)cc3)[nH]c2=S)cc1 | 5 | 91* | 5 | 6 | 72* | 1 | 8
O=C(/C=C/c1ccc(OCCCF)cc1)N1CCN(Cc2ccccc2)CC1 | 3 | 88* | -1 | -2 | 50* | -1 | -11
COc1cc2nc(CN3CCN(S(=O)(=O)c4ccccc4C(F)(F)F)CC3)[nH]c(=O)c2cc1OC | 3 | 64* | 13 | -2 | 22 | 1 | -10
Cc1nn(Cc2ccc(F)cc2)c(C)c1NC(=O)c1cnn2c1NC(c1ccccc1)CC2C(F)(F)F (configuration not stated) | 5 | 0 | 10 | 0 | nt | nt | nt
c1ccc(COc2cccc(CN3CCCCC3)c2)cc1 | 5 | 2 | -7 | -1 | nt | nt | nt
SMILES | m5-HT2A agonist | EBI2 block | MC4R antag cAMP | MC4R ag barr | EBI2 antag conf | EBI2 ag | bGal counter
Cc1cc(C(=O)CSc2nnnn2C)c(C)n1CCc1ccc(Cl)cc1 | -2 | -11 | 6 | 1 | nt | nt | nt
O=C1C=C(c2ccc3ncccc3c2)C[C@@H](c2ccc(F)cc2)C1 | -2 | 75* | 1 | 0 | 61* | -1 | 4
O=C(Nc1ccccc1)c1ccc(Cn2cc(C(F)(F)F)ccc2=O)cc1 | -6 | 16 | 3 | -1 | nt | nt | nt
COC(=O)c1cc(=O)nc(NN=Cc2ccc(C)cc2)s1 | 5 | -2 | nt | nt | nt | nt | nt
CCOc1ccc(N2CC(C(=O)Nc3ccc(S(=O)(=O)N4CCCCC4)cc3)CC2=O)cc1 (configuration not stated) | -4 | 79* | 8 | -4 | 63* | -1 | -21
Cc1nc2ccc(Cl)cc2n1C | 3 | -4 | 8 | -2 | nt | nt | nt
COc1ccccc1C(CNC(=O)c1oc2ccccc2c1C)N1CCCC1 (configuration not stated) | -5 | 6 | -2 | -2 | nt | nt | nt
O=C(/C=C/c1ccccc1)N1CCN(CCN2C(=O)c3cccc4cccc(c34)C2=O)CC1 | -5 | 92* | 6 | 0 | 84* | -1 | 5
O=C(NCc1ccccc1)c1cc(C2COCCN2C(=O)c2ccc3c(c2)CCO3)on1 (configuration not stated) | 6 | -3 | -7 | 0 | nt | nt | nt
COc1ccc(OCCCC(=O)N2CCN(S(=O)(=O)c3cccc(F)c3)CC2)cc1 | -4 | 58* | 13 | -4 | 29 | 0 | 3
COc1ccc(NC(=O)CN(C)C(=O)CCNC(=O)c2ccccc2OC)cc1 | 3 | -11 | 2 | -1 | nt | nt | nt
CCOC(=O)[C@@H](C)N(C(=O)OC(C)(C)C)S(=O)(=O)N(Cc1ccccc1)[C@H](C(=O)OC)C(C)C | -6 | 7 | 4 | 4 | nt | nt | nt
CNc1cccc(-c2cccc(C(=O)N3CCOCC3)c2)n1 | 9 | -7 | -3 | -1 | nt | nt | nt
Cc1cccc(NC(=O)/C(C#N)=C/c2cn(CC(=O)NCc3ccco3)c3ccccc23)c1C | 7 | -3 | 14 | 8 | nt | nt | nt
CC(C(=O)Nc1ccc(Cl)cc1)c1ncc(C(F)(F)F)cc1Cl (configuration not stated) | -4 | 10 | 0 | 0 | nt | nt | nt
Cc1ccc(C)c(N2CCN(C(=O)c3cc4c(C)nc5ccccc5c4o3)CC2)c1 | 0 | 88* | 20 | 2 | 60* | -1 | -12
COCCCN(C(=O)CSc1nc2ccccc2c(=O)n1C)c1c(N)n(Cc2ccccc2)c(=O)[nH]c1=O | -4 | 5 | 8 | -1 | nt | nt | nt
Cc1cc(Cl)ccc1OCC(=O)N1CCN(c2ncccn2)CC1 | 2 | 56* | 16 | -3 | 36 | 0 | -18
O=C(c1cc2ccccc2o1)N1CCN(c2cccc(Cl)c2)CC1 | -3 | 54* | 12 | -2 | 58* | 1 | 1
CCC(=NNC(=O)c1ccc2c(c1)nc(C)n2CC)c1cc(F)ccc1O | -2 | 5 | 3 | -1 | nt | nt | nt
O=C(Cc1n[nH]c(=O)c2ccccc12)N1CCN(S(=O)(=O)c2ccc(F)c(Cl)c2)CC1 | 6 | 2 | -3 | 0 | nt | nt | nt
